The subject of data set [1] is Escherichia coli. Nature of the data set: Antibacterial activity against wild type Escherichia coli K12 after 12 hrs by microdilution method. The format is functional, organism-based. The following applies: K12, 12 h. The method in brief:
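Wild-type K12 grown in LB to mid-log, diluted 100-fold; 100 µl used to inoculate tubes of 10 mL LB containing inhibitor (stocks about 10 mM in DMSO). IC50 is the mean of at least three sets; values are means ± SD of at least three experiments in duplicate.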
On the technique in general: In broth dilution the organism is exposed to a series of concentrations in liquid medium.

For data set [2], the system named is Plasmodium falciparum. The data set is described as follows: Antimalarial activity against chloroquine-sensitive Plasmodium falciparum FCK2. The class given is functional, organism-based.
Data set [3] can be described thus: Stability at -10 to 40 degC after 24 hrs by FPLC assay. The class given is physicochemical. In outline: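 Prodrugs held in Luria Broth (pH 7.2) for 24 h at temperatures between -10 and 40 °C. Release of triclosan monitored by FPLC with UV detection.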
Data set [4] relates to Escherichia coli. Nature of the data set: Stability assessed as half life of prodrug disappearance in Escherichia coli culture. The class given is ADME, organism-based. The following applies: in vivo. In outline:
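E. coli cultures exposed to prodrug for 0, 2, 5, 10 and 20 min, then pelleted at 4 °C, washed in LB and resuspended in 50 mM Tris pH 7.5. Extracts cleaned by solid-phase extraction with methanol elution, then run on C18 reverse-phase FPLC with isocratic acetonitrile and UV detection at 230 nm. Half-life taken from prodrug disappearance.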

Data set [5] relates to Plasmodium falciparum. Nature of the data set: Stability assessed as half life of prodrug disappearance in Plasmodium falciparum culture. The format is ADME, organism-based. The following applies: in vivo. The method in brief: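 Synchronized young-trophozoite cultures treated with prodrug for 0, 0.5, 3, 6, 12, 18, 24 and 36 h. Parasites isolated into PBS, processed by solid-phase extraction, then analysed by C18 reverse-phase FPLC with absorbance at 230 nm. Half-life derived from loss of the prodrug peak.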

≈ marks a conversion by molar mass, not a printed value.

As for `NC(=O)CCC(=O)Oc1cc(Cl)ccc1Oc1ccc(Cl)cc1Cl`, the IC50 with Escherichia coli [1] was found to be 0.22 µM; with Plasmodium falciparum [2], 6.7 µM. The MIC in the data set on Escherichia coli [1] came to 0.6 µM (≈ 0.233 µg/mL); against Plasmodium falciparum [2] it was 27.9 µM (≈ 10.8 µg/mL). Also, the Stability entry in data set [3] is on record as “Stable”. Besides, the t1/2 in the data set with Escherichia coli [4] is reported as 12 min.
Turning to `O=C(O)CCCC(=O)Oc1cc(Cl)ccc1Oc1ccc(Cl)cc1Cl`, the IC50 worked out at 0.33 µM in the data set with Escherichia coli [1] and 0.52 µM in the data set with Plasmodium falciparum [2]. The MIC in the data set on Escherichia coli [1] amounted to 0.75 µM (≈ 0.303 µg/mL); against Plasmodium falciparum [2] it was 4.8 µM (≈ 1.94 µg/mL). Moreover, in data set [3], the Stability result was “Stable”. Also, the values for the t1/2 in the data set with Plasmodium falciparum [5] and in the data set on Escherichia coli [4] were 570 min and 9 min, respectively.
In the case of `O=C(Oc1cc(Cl)ccc1Oc1ccc(Cl)cc1Cl)c1cccnc1`, in the data set on Escherichia coli [1], the IC50 came to 3.1 µM and the lowest concentration to inhibit growth (MIC) was 9 µM (≈ 3.55 µg/mL). In addition, in the data set on Plasmodium falciparum [2], the IC50 is 1.15 µM and it took 9.7 µM (≈ 3.83 µg/mL) to inhibit growth (MIC). Moreover, in data set [3], the Stability result is reported as “Stable”.
Taken in the same sequence, the figures for `C[n+]1cccc(C(=O)Oc2cc(Cl)ccc2Oc2ccc(Cl)cc2Cl)c1.[Cl-]` were 3.6 µM, 10.2 µM, 2.07 µM, 13.7 µM and “Stable”.
Regarding `CN(C)CCOC(=O)CCCC(=O)Oc1cc(Cl)ccc1Oc1ccc(Cl)cc1Cl`, the IC50 stood at 0.26 µM with Escherichia coli [1] and 0.62 µM in the data set on Plasmodium falciparum [2]. The figures for the MIC against Escherichia coli [1] and against Plasmodium falciparum [2] were 0.55 µM (≈ 0.261 µg/mL) and 7.9 µM (≈ 3.75 µg/mL), respectively. Also, the Stability result in data set [3] was “Stable”. In addition, the t1/2 was determined as 567 min with Plasmodium falciparum [5] and 6 min in the data set with Escherichia coli [4].
In the case of `C[N+](C)(C)CCOC(=O)CCCC(=O)Oc1cc(Cl)ccc1Oc1ccc(Cl)cc1Cl.[Cl-]`, in the data set with Escherichia coli [1], the IC50 stood at 0.42 µM and the MIC turned out to be 1 µM. In the data set with Plasmodium falciparum [2], this molecule displayed a 50% inhibitory concentration (IC50) of 3.02 µM and an MIC of 19.7 µM. The Stability entry in data set [3] is “Stable”. In addition, the t1/2 in the data set with Escherichia coli [4] is 8 min.
On to `CC(=O)CCC(=O)Oc1cc(Cl)ccc1Oc1ccc(Cl)cc1Cl`, for which the IC50 is 77 µM in the data set on Escherichia coli [1] and 0.68 µM in the data set with Plasmodium falciparum [2]. Moreover, 6.2 µM (≈ 2.4 µg/mL) was the least that counted as inhibitory with Plasmodium falciparum [2] (MIC). Also, in data set [3], the Stability result is listed as “Stable”. Besides, the t1/2 in the data set on Plasmodium falciparum [5] was found to be 572 min.
On to `CCCCC(=O)Oc1cc(Cl)ccc1Oc1ccc(Cl)cc1Cl`, for which the IC50 in the data set with Escherichia coli [1] turned out to be 140 µM. Also, in the data set on Plasmodium falciparum [2], it took 8.9 µM to reach half-maximal inhibition (IC50) and the MIC worked out at 33.8 µM (≈ 12.6 µg/mL). Moreover, the Stability result in data set [3] is “Stable”.
For the molecule `Oc1cc(Cl)ccc1Oc1ccc(Cl)cc1Cl` [TRICLOSAN], the IC50 in the data set with Escherichia coli [1] turned out to be 0.75 µM; in the data set with Plasmodium falciparum [2] it was 2.29 µM. The MIC in the data set on Escherichia coli [1] came to 1 µM (≈ 0.29 µg/mL); in the data set on Plasmodium falciparum [2] it was 17.6 µM (≈ 5.1 µg/mL). Further, in data set [3], the Stability result is “Stable”.

A word on the IC50: it is the midpoint of a concentration-inhibition curve. As usually defined, the MIC is the lowest concentration that inhibits growth of the organism. A low value points to greater potency.

The values are drawn from ChEMBL document CHEMBL1150299, “Design, synthesis, and application of novel triclosan prodrugs as potential antimalarial and antibacterial agents” (Bioorg Med Chem, 2008).
